The compounds below were run against T1, 3',5'-cyclic-AMP phosphodiesterase 4D (Homo sapiens, UniProt Q08499) (assay: Inhibition of human PDE4D2 catalytic domain (86 to 413 residues) expressed in Escherichia coli strain BL21 using [3H]cAMP as substrate after 15 mins by liquid scintillation counter analysis).
T1 sequence (Q08499 whole entry, the tested form may be a part): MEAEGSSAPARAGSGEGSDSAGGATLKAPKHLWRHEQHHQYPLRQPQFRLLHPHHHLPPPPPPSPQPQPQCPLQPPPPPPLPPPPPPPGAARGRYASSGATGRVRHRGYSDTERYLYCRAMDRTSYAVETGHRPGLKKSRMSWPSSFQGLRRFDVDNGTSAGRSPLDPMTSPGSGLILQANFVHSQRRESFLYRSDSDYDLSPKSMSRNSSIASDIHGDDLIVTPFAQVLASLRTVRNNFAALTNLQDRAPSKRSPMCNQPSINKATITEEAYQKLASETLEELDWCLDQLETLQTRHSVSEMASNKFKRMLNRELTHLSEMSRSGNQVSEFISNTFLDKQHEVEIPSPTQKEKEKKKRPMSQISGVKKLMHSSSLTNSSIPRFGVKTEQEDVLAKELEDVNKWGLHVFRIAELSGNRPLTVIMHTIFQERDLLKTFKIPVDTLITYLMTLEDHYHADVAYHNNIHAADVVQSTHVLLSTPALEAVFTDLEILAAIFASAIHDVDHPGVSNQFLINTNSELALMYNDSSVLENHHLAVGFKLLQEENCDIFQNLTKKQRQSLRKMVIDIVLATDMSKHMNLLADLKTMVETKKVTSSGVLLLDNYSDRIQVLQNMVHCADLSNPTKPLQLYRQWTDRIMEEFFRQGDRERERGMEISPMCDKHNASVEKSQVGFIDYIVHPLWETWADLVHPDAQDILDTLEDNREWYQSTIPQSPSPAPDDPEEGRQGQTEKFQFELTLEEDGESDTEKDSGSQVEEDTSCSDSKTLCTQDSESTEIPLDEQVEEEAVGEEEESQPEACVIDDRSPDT

IC50	SMILES
0.2 µM	OCc1ccc2c(c1C#Cc1ccc(O)cc1)C(c1ccc(O)cc1)(c1ccc(O)cc1)c1cc(O)ccc1-2
1.2 µM	Oc1ccc(C#Cc2ccc(O)c3c2C(c2ccc(O)cc2)(c2ccc(O)cc2)c2cc(O)ccc2-3)cc1

Second part, the compound before the results:

SMILES	IC50
O=C1C=CC(=C(c2ccc(O)cc2)c2c(-c3ccc(O)cc3)ccc(CO)c2C#Cc2ccc(O)cc2)C=C1	1 µM
COc1ccc(C2(c3ccc(OC)cc3)c3cc(O)ccc3-c3cccc(C#Cc4ccc(O)cc4)c32)cc1	0.09 µM
COc1ccc(C2(c3ccc(OC)cc3)c3cc(O)ccc3-c3ccc(C=O)c(C#Cc4ccc(O)cc4)c32)cc1	0.01 µM

The compounds below were run against T1, 3',5'-cyclic-AMP phosphodiesterase 4D (assay: Inhibition of PDE4D2 (unknown origin) by preincubated for 30 mins before substrate addition and measured after 60 mins by IMAP TR-FRET phosphodiesterase evaluation assay).
In short: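 Purchased PDE4D2 at 5.0 pg/μL in IMAP buffer (10 mM Tris pH 7.2, 10 mM MgCl2, 0.05% NaN3, 1 mM DTT, 0.1% phosphate-free BSA). Compound or vehicle preincubated 30 min at RT, then FAM-cAMP added (200 nM final), 60 min at RT. Stopped with IMAP Tb binding reagent, 60 min at RT, fluorescence read. IC50 by four-parameter nonlinear fit, three independent replicates.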

IC50	SMILES
32.1 µM	COc1ccc([C@@]2(c3ccc(O)cc3)c3cc(O)ccc3-c3ccc(CO)c(C#Cc4ccc(O)cc4)c32)cc1
5.4 µM	COc1ccc(C2(c3ccc(OC)cc3)c3cc(O)ccc3-c3ccc(CO)c(C#Cc4ccc(O)cc4)c32)cc1
23.2 µM	COCc1ccc2c(c1C#Cc1ccc(O)cc1)C(c1ccc(O)cc1)(c1ccc(O)cc1)c1cc(O)ccc1-2
19.5 µM	COc1ccc([C@@]2(c3ccc(O)cc3)c3cc(O)ccc3-c3ccc(C)c(C#Cc4ccc(O)cc4)c32)cc1
33.8 µM	COCc1ccc2c(c1C#Cc1ccc(O)cc1)[C@](c1ccc(O)cc1)(c1ccc(OC)cc1)c1cc(O)ccc1-2
29.5 µM	COCc1cc(O)c2c(c1C#Cc1ccc(O)cc1)C(c1ccc(O)cc1)(c1ccc(O)cc1)c1cc(O)ccc1-2

More lines, now with the values behind:

SMILES	IC50
COCc1ccc2c(c1C#Cc1ccc(O)cc1)C(c1ccc(OC)cc1)(c1ccc(OC)cc1)c1cc(O)ccc1-2	2.8 µM
COc1ccc(-c2c3ccc(OC)cc3c3c4c(ccc(-c5ccc(O)cc5)c24)[C@@H](c2ccc(O)cc2)OC3=O)cc1	> 30 µM
COc1ccc(-c2c3ccc(OC)cc3c3c4c(ccc(-c5ccc(O)cc5)c24)C(=O)O[C@H]3c2ccc(O)cc2)cc1	13.7 µM
COc1ccc(C2(c3ccc(OC)cc3)c3cc(O)ccc3-c3ccc(C)c(C#Cc4ccc(O)cc4)c32)cc1	24.6 µM
